Experimental data taken from ChEMBL document CHEMBL2439964, “Identification of a series of 1,3,4-trisubstituted pyrazoles as novel hepatitis C virus entry inhibitors” (Bioorg Med Chem Lett, 2013).

Experiments:
[1] = Selectivity index, ratio of CC50 for human HuH7 cells to EC50 for cell culture derived HCV; set-up: species or system Huh-7
Method in brief: (§1)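 Naïve Huh-7 cells in 384-well plates were given serially diluted compound, then infected with cell culture-derived HCV (HCVcc) at MOI 1. Live cells were analysed 72 h post-infection. EC50 came from 10-point dose-response in duplicate with quadruplicate measurements, or 5-point in duplicate for one series. CC50 came from automated per-well cell counts. SI = CC50/EC50.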

[2] = Cytotoxicity against human HuH7 cells; type: cell-based, Huh-7; method in brief: as §1
Hepatitis C virus = assay: Antiviral activity against cell culture derived HCV infected in human HuH7 cells assessed as inhibition of viral replication after 72 hrs; type: functional, organism-based, Hepacivirus hominis; conditions: Huh-7, 72 h; method in brief: as §1

| EC50 (Hepatitis C virus) | SMILES | Ratio CC50/EC50 [1] | CC50 [2] |
| --- | --- | --- | --- |
| 1300 nM | CN1CCN(CCNCc2cn(-c3ccc(F)cc3F)nc2-c2ccc(N(C)C)cc2)CC1 | >15 | > 20000 nM |
| 11000 nM | CN1CCN(CCNCc2cn(-c3ccc(F)cc3F)nc2C(C)(C)C)CC1 | >1.8 | > 20000 nM |
| 2800 nM | Cc1ccccc1-c1nn(-c2ccc(F)cc2F)cc1CNCCN1CCN(C)CC1 | >7.2 | > 20000 nM |
| 4300 nM | Cc1ccccc1CNc1nn(-c2ccc(F)cc2F)cc1CNCCN1CCN(C)CC1 | >4.7 | > 20000 nM |
| 3200 nM | CN1CCN(CCNCc2cn(-c3ccc(F)cc3F)nc2-c2cccc(N(C)C)c2)CC1 | >6.3 | > 20000 nM |
| 2200 nM | Cc1ccccc1-c1nn(-c2ccc(F)cc2F)cc1CNCCCN1CCN(C)CC1 | >9 | > 20000 nM |
| 580 nM | CN1CCN(CCNCc2cn(-c3ccc(F)cc3F)nc2-c2cccc(Cl)c2)CC1 | 26 | 15000 nM |
| > 20000 nM | Cc1ccccc1-c1nn(-c2ccc(F)cc2F)cc1CNCCN1CCOCC1 |  | > 20000 nM |
| 540 nM | CN1CCN(CCNCc2cn(-c3ccc(F)cc3F)nc2-c2ccc(C(F)(F)F)cc2)CC1 | 37 | 20000 nM |
| 2600 nM | Cc1ccccc1-c1nn(-c2ccc(F)c(F)c2)cc1CNCCN1CCN(C)CC1 | >7.7 | > 20000 nM |
| 810 nM | Cc1ccc(-c2nn(-c3ccc(F)cc3F)cc2CNCCN2CCN(C)CC2)cc1 | >25 | > 20000 nM |
| 1700 nM | Cc1cccc(-c2nn(-c3ccc(F)cc3F)cc2CNCCN2CCN(C)CC2)c1 | >12 | > 20000 nM |

Second part, the compound before the results:

| SMILES | EC50 (Hepatitis C virus) | Ratio CC50/EC50 [1] | CC50 [2] |
| --- | --- | --- | --- |
| Cc1ccccc1-c1nn(-c2ccc(Cl)cc2)cc1CNCCN1CCN(C)CC1 | 650 nM | 26 | 17000 nM |
| CCCN1CCC(CNCc2cn(-c3ccc([N+](=O)[O-])cc3)nc2-c2ccc(C(F)(F)F)cc2)CC1 | 150 nM | 15 | 2300 nM |
| CCCN1CCC(CNCc2cn(-c3ccc(C(F)(F)F)cc3)nc2-c2ccc(Cl)cc2)CC1 | 290 nM | 6.7 | 1900 nM |
| CN1CCN(CCNCc2cn(-c3ccc(C(F)(F)F)cc3)nc2-c2ccc(Cl)cc2)CC1 | 360 nM | 8.4 | 3000 nM |
| Cc1ccccc1-c1nn(-c2ccc(F)cc2F)cc1CNC1CCN(S(C)(=O)=O)CC1 | > 20000 nM |  | > 20000 nM |
| CN1CCN(CCNCc2cc(-c3ccccc3)nn2-c2ccc(F)cc2)CC1 | 13000 nM |  | > 20000 nM |
| CCOC(=O)Cn1cc(CNCCN2CCN(C)CC2)c(-c2ccccc2C)n1 | > 20000 nM |  | > 20000 nM |
| CN1CCN(CCCNCc2cn(-c3ccc([N+](=O)[O-])cc3)nc2-c2ccc(OC(F)(F)F)cc2)CC1 | 340 nM | 4.6 | 1600 nM |
| Cc1ccccc1-c1nn(-c2cccc(Cl)c2)cc1CNCCN1CCN(C)CC1 | 1000 nM | 16 | 16000 nM |
| CN1CCN(CCNCc2cn(-c3ccc(F)cc3F)nc2C2CCCCC2)CC1 | 1200 nM | >17 | > 20000 nM |
| Cc1ccc(-n2cc(CNCCN3CCN(C)CC3)c(-c3ccccc3C)n2)c(C)c1 | 2400 nM | >8.3 | > 20000 nM |
| Cc1ccccc1-c1nn(-c2ccc(N)cc2)cc1CNCCN1CCN(C)CC1 | 10000 nM | >2 | > 20000 nM |
| Cc1ccccc1-c1nn(-c2ccc(F)cc2F)cc1CN1CCN(c2ccccc2)CC1 | > 20000 nM |  | > 20000 nM |
| CN1CCN(CCNCc2cn(-c3ccc(F)cc3F)nc2-c2ccc(S(=O)(=O)N(C)C)cc2)CC1 | 1800 nM | >11 | > 20000 nM |
| CN1CCN(CCNCc2cn(-c3ccc(C(F)(F)F)cc3)nc2-c2ccc(C(F)(F)F)cc2)CC1 | 490 nM | 3.1 | 1500 nM |
| CN1CCN(CCCNCc2cn(-c3ccc([N+](=O)[O-])cc3)nc2-c2ccc(C(F)(F)F)cc2)CC1 | 120 nM | 41 | 4900 nM |
| Cc1ccccc1-c1nn(-c2ccc(F)cc2F)cc1CNCCCCO | > 20000 nM |  | > 20000 nM |
| CSc1ccc(-n2cc(CNCCN3CCN(C)CC3)c(-c3ccccc3C)n2)cc1 | 670 nM | 25 | 17000 nM |
| COc1ccc(-n2cc(CNCCN3CCN(C)CC3)c(-c3ccccc3C)n2)cc1 | 2800 nM | >7.1 | > 20000 nM |
| CN1CCN(CCNCc2cn(-c3ccc(F)cc3F)nc2-c2ccc(OC(F)(F)F)cc2)CC1 | 360 nM | 50 | 18000 nM |
